Reference: ChEMBL document CHEMBL4130442, “Design, synthesis and structure-activity relationship studies of a focused library of pyrimidine moiety with anti-proliferative and anti-metastasis activities in triple negative breast cancer” (Eur J Med Chem, 2017)
The source made the active and inactive calls. No cut-off for these calls is given here.

What was measured:
[1] = biological target: T1, Platelet-derived growth factor receptor beta (Homo sapiens, UniProt P09619); assay: Inhibition of PDGFRbeta in human MDA-MB-231 cells assessed as PDGFRbeta Tyr740 phosphorylation level at 5 uM incubated for 24 hrs by Western blot relative to untreated control; type: cell-based
T1 sequence (P09619 whole entry): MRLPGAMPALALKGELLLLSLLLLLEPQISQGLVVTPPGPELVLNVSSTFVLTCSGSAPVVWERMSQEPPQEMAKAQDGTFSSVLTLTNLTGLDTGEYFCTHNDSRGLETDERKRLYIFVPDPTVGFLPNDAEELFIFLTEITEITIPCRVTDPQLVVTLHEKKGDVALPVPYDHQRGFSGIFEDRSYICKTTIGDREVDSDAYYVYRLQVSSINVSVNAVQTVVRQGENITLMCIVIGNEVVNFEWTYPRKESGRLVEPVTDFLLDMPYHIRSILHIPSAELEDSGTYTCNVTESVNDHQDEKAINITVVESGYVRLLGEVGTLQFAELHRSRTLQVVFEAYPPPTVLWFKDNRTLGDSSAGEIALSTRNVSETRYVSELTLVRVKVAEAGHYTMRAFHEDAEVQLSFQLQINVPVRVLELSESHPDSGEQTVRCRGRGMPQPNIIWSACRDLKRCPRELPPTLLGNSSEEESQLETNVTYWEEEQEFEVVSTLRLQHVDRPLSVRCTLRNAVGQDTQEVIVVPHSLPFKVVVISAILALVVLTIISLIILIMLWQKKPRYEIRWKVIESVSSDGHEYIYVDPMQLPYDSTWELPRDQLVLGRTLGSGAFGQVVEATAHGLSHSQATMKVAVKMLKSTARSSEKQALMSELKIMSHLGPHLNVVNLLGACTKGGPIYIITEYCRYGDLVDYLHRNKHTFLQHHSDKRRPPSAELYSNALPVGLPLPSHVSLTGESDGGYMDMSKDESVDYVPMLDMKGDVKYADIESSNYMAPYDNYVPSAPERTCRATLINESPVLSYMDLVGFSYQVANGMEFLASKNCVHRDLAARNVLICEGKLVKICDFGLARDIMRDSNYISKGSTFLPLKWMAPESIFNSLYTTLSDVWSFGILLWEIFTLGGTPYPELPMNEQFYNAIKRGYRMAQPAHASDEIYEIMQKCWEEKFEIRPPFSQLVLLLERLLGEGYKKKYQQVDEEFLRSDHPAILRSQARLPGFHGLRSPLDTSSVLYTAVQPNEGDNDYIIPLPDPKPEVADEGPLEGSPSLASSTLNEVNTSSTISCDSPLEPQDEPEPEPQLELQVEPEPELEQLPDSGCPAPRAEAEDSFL
How it was run: (§1)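 Cells were treated 24 h at several concentrations. Pooled adherent and floating cells were lysed in Hepes 50 mM pH 7.4 / 1% Triton X-100 buffer with vanadate, NaF, EDTA, PMSF, aprotinin and leupeptin. Equal protein was run on 10-15% SDS-PAGE and blotted to PVDF. PDGFR-β-AKT-ULK1 pathway phospho-proteins were probed and detected by ECL, with β-actin as loading control.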

[2] = biological target: T1, Platelet-derived growth factor receptor beta; assay: Inhibition of PDGFRbeta in human MDA-MB-231 cells assessed as ULK Ser555 phosphorylation level at 10 uM incubated for 24 hrs by Western blot relative to untreated control; type: cell-based; how it was run: as §1
[3] = biological target: Dual specificity mitogen-activated protein kinase kinase; MEK1/2 (Homo sapiens) (UniProt P36507+Q02750); assay: Inhibition of MEK1/2 in human MDA-MB-231 cells assessed as MEK1/2 Ser217/221 phosphorylation level at 2.5 uM incubated for 24 hrs in presence of PDGFRbeta siRNA by Western blot relative to untreated control; type: cell-based
Chain of Dual specificity mitogen-activated protein kinase kinase; MEK1/2 (Homo sapiens) (P36507 whole entry, looked up): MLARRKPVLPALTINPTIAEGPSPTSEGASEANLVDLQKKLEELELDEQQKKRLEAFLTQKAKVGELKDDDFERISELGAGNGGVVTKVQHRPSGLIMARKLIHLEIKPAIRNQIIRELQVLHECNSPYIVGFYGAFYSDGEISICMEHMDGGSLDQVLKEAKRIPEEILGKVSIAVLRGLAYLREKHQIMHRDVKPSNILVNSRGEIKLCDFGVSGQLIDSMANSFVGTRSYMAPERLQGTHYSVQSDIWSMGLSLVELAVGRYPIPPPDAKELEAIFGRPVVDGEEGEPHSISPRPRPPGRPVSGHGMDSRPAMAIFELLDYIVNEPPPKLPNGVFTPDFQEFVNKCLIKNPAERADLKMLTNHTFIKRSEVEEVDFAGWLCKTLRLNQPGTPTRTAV
Chain of Dual specificity mitogen-activated protein kinase kinase; MEK1/2 (Homo sapiens) (Q02750 whole entry, looked up): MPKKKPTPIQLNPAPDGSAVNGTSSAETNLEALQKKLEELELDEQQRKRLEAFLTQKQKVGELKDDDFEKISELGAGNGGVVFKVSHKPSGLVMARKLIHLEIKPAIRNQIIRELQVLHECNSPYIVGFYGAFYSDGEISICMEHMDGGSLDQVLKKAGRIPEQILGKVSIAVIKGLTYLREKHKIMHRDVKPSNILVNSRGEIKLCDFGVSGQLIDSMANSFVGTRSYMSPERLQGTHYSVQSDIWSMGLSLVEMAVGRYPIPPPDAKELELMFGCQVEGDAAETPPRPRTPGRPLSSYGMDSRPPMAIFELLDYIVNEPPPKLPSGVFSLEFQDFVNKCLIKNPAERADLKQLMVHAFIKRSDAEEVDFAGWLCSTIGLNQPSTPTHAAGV

MDA-MB-231 [4] = assay: Induction of autophagy in human MDA-MB-231 cells assessed as change in Beclin-1 protein level at 2.5 uM incubated for 24 hrs in absence of PDGFRbeta siRNA by Western blot method relative to untreated control; type: functional
How it was run: (§2)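 MDA-MB-231 cells were exposed for 24 h. Adherent and floating cells were pooled and lysed for 1 h at 4 °C in 50 mM Hepes pH 7.4 with 1% Triton X-100, orthovanadate, NaF, EDTA, PMSF, aprotinin and leupeptin. After 12,000 rpm clearing, equal protein was run on 10-15% SDS-PAGE and blotted to PVDF. Detection used HRP-ECL, with β-actin as loading control and densitometric quantification.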

[5] = biological target: T1, Platelet-derived growth factor receptor beta; assay: Inhibition of PDGFRbeta in human MDA-MB-231 cells assessed as C-Raf Ser259 phosphorylation level at 5 uM incubated for 24 hrs in presence of PDGFRbeta siRNA by Western blot relative to untreated control; type: cell-based
MDA-MB-231 [6] = assay: Induction of autophagy in human MDA-MB-231 cells co-transfected with GFP-mRFP-LC3 assessed as increase in LC3 puncta aggregation at 2.5 uM by fluorescence micrsocpy; type: functional, cell-based
How it was run: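 Cells were transfected with a GFP/mRFP-LC3 plasmid and incubated with 2.5 μM compound. GFP-LC3 puncta were then observed by fluorescence microscopy.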

[7] = biological target: T1, Platelet-derived growth factor receptor beta; assay: Inhibition of PDGFRbeta in human MDA-MB-231 cells assessed as Akt Thr305 phosphorylation level at 2.5 uM incubated for 24 hrs in presence of control siRNA by Western blot relative to untreated control; type: cell-based
How it was run: (§3)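 Cells were transfected with control or PDGFR-β siRNA, then treated with 2.5 μM compound for 24 h. PDGFR-β-AKT-ULK1 pathway phospho-proteins were assessed by western blot: lysis in Hepes pH 7.4 / Triton buffer, 10-15% SDS-PAGE, PVDF, ECL detection, β-actin as loading control.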

[8] = biological target: T1, Platelet-derived growth factor receptor beta; assay: Inhibition of PDGFRbeta in human MDA-MB-231 cells assessed as ULK Ser317 phosphorylation level at 2.5 uM incubated for 24 hrs in presence of PDGFRbeta siRNA by Western blot relative to untreated control; type: cell-based; how it was run: as §3
MDA-MB-231 [9] = assay: Induction of apoptosis in human MDA-MB-231 cells assessed as change in cleaved PARP protein level at 5 uM incubated for 24 hrs by Western blot method relative to untreated control; type: functional; how it was run: as §2
MDA-MB-231 [10] = assay: Effect on total Akt protein level in human MDA-MB-231 cells at 2.5 uM incubated for 24 hrs in absence of PDGFRbeta siRNA by Western blot relative to untreated control; type: ADME, cell-based; details: mda-mb-231, 24 h; how it was run: as §2
MDA-MB-231 [11] = assay: Induction of autophagy in human MDA-MB-231 cells assessed as change in Beclin-1 protein level at 2.5 uM incubated for 24 hrs by Western blot method relative to untreated control; type: functional; how it was run: as §2
[12] = biological target: T1, Platelet-derived growth factor receptor beta; assay: Inhibition of PDGFRbeta in human MDA-MB-231 cells assessed as ULK Ser317 phosphorylation level at 2.5 uM incubated for 24 hrs by Western blot relative to untreated control; type: cell-based; how it was run: as §1
[13] = biological target: T1, Platelet-derived growth factor receptor beta; assay: Inhibition of PDGFRbeta in human MDA-MB-231 cells assessed as ULK Ser555 phosphorylation level at 5 uM incubated for 24 hrs by Western blot relative to untreated control; type: cell-based; how it was run: as §1
[14] = biological target: T1, Platelet-derived growth factor receptor beta; assay: Inhibition of PDGFRbeta in human MDA-MB-231 cells assessed as Akt Ser473 phosphorylation level at 2.5 uM incubated for 24 hrs by Western blot relative to untreated control; type: cell-based; how it was run: as §1
[15] = biological target: T1, Platelet-derived growth factor receptor beta; assay: Inhibition of PDGFRbeta in human MDA-MB-231 cells assessed as PDGFRbeta Tyr740 phosphorylation level at 2.5 uM incubated for 24 hrs in presence of control siRNA by Western blot relative to untreated control; type: cell-based; how it was run: as §3
MDA-MB-231 [16] = assay: Effect on total Ras protein level in human MDA-MB-231 cells at 5 uM incubated for 24 hrs by Western blot relative to untreated control; details: mda-mb-231, 24 h
[17] = biological target: T1, Platelet-derived growth factor receptor beta; assay: Inhibition of PDGFRbeta in human MDA-MB-231 cells assessed as mTOR Ser2448 phosphorylation level at 10 uM incubated for 24 hrs by Western blot relative to untreated control; type: cell-based; how it was run: as §1

## COc1cccc(Nc2cc(N3CCN(C(=O)Nc4ccc(C(F)(F)F)cc4)CC3)ncn2)c1
[1]
  fold change (FC): 0.78
[2]
  fold change (FC): 5.6
[3]
  fold change (FC): 1.12
MDA-MB-231 [4]
  fold change (FC): 4.02
[5]
  fold change (FC): 1.06
MDA-MB-231 [6]
  Activity: Active
[7]
  fold change (FC): 0.1
[8]
  fold change (FC): 3.46
MDA-MB-231 [9]
  fold change (FC): 0.85
MDA-MB-231 [10]
  fold change (FC): 0.62
MDA-MB-231 [11]
  fold change (FC): 2.3
[12]
  fold change (FC): 1.5
[13]
  fold change (FC): 4.2
[14]
  fold change (FC): 0.45
[15]
  fold change (FC): 0.08
MDA-MB-231 [16]
  fold change (FC): 1.35
[17]
  fold change (FC): 0.16
